# Calls of active or inactive are those of the source. No cut-off for these calls is given here.
# What was measured:
# [1] = fAUC (0 to 24 hrs) in rat at 10 mg/kg, po administered for 14 days; type: ADME, organism-based; conditions: in vivo, 336 h, time 14 day
# Summary of the method: (§1)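 2-week repeat oral dosing in rats, 0.5% methylcellulose formulation; N=4/sex/dose; doses 3, 10, 30 (males)/15 (females) mg/kg; unbound exposures reported per dose and sex.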
# [2] = target: T1, Muscarinic acetylcholine receptor M1 (Homo sapiens) (UniProt P11229); assay: Positive allosteric modulation of human muscarinic M1 receptor expressed in CHO cells assessed as increase in ACh-induced displacement of [3H]-NMS from M1 receptor at 10 uM by scintillation counting method relative to Ach alone; type: cell-based; conditions: filed as positive allosteric modulator
# T1 sequence (whole entry): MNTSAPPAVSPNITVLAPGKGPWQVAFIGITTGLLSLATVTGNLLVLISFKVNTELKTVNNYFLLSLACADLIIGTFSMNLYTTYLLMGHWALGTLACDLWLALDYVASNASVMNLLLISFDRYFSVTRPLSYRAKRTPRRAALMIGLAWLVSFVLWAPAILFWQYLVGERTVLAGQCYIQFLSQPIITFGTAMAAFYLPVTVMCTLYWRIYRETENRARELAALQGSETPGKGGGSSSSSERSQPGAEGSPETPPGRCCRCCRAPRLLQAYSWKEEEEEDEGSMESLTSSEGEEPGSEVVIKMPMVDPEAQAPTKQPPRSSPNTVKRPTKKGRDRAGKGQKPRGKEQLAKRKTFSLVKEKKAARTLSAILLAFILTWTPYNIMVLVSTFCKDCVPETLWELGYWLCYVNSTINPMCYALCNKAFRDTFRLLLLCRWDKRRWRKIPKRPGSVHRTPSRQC
# [3] = Toxicity in dog assessed as convulsion at 45 mg/kg, po using spray-dried dispersion formulation measured after 45 mins; type: organism-based, Canis lupus familiaris; conditions: in vivo, 0.75 h
# Summary of the method: (§2)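 Dogs received single escalating oral doses as a spray-dried dispersion (10% drug loading with HPMCAS-M). The dispersion was suspended in 0.5 wt% methylcellulose/0.5 wt% HPMCAS in 20 mM tris buffer, pH 7.4. One dog per sex per dose was used, and clinical signs were recorded.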
# [4] = Toxicity in male Beagle dog assessed as decrease in RR interval at 3 mg/kg, po administered as single dose observed upto 9 hrs post last dose by telemetry; type: organism-based, Canis lupus familiaris; conditions: in vivo
# Summary of the method: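 Crossover telemetry study in dogs at three oral doses (0.3, 1 and 3 mg/kg), N=4. Endpoints were blood pressure, maximum systolic left ventricular pressure, LV +dP/dt max, activity, heart rate, and RR, QT and QTc intervals, followed up to 9 h post dose.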
# [5] = Permeability of compound in MDCKII-LE cells; type: ADME, cell-based, Canis lupus familiaris; conditions: dog, MDCK; read-out: permeability
# [6] = Lipophilicity, log D of compound; type: physicochemical; conditions: octanol/water
# [7] = Intrinsic clearance in human liver microsome; type: ADME; conditions: liver microsomes, read-out: CLH
# [8] = Ratio of AUC monkey brain to fAUC in monkey plasma; type: ADME, cell-free, Macaca mulatta; conditions: rhesus monkey, in vivo
# [9] = target: cGMP-dependent 3',5'-cyclic phosphodiesterase (Homo sapiens, UniProt O00408); assay: Inhibition of PDE2A (unknown origin)
# Chain of cGMP-dependent 3',5'-cyclic phosphodiesterase (O00408 whole entry): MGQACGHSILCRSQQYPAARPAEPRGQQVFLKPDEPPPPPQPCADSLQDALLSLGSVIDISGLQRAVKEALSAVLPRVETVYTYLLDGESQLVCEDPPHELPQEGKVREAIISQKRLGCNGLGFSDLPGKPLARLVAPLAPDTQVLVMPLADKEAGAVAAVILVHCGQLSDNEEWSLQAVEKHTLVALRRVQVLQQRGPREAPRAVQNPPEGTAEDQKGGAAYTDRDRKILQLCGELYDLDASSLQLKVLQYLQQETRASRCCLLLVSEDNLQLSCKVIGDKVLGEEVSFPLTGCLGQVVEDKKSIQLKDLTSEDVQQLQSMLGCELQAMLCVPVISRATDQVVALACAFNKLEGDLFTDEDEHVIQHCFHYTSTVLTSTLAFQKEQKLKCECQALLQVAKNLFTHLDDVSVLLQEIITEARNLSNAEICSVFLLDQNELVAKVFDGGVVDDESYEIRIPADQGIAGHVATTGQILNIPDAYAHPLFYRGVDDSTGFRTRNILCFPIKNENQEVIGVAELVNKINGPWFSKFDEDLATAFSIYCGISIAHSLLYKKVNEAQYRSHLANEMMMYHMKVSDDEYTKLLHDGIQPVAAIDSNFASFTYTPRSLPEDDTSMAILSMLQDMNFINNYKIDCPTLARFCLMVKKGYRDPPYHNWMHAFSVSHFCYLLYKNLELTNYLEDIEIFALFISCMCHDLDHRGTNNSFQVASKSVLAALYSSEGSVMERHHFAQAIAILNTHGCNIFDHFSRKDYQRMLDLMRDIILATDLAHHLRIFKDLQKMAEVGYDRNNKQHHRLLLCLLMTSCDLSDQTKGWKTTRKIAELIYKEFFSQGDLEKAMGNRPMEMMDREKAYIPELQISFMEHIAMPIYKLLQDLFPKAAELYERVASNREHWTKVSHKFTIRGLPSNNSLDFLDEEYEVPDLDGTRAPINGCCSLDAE
# [10] = Toxicity in dog assessed as salivation at 15 mg/kg, po using spray-dried dispersion formulation; type: organism-based, Canis lupus familiaris; conditions: in vivo
# [11] = fCmax in dog at 0.3 mg/kg, po measured after 4 hrs using spray-dried dispersion formulation; type: ADME, organism-based, Canis lupus familiaris; conditions: in vivo
# Summary of the method: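 Dogs from the crossover cardiovascular telemetry study (N=4), dosed orally at 0.3, 1 and 3 mg/kg; unbound Cmax extrapolated from 4 h post-dose in-life plasma samples.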
# [12] = fAUC (0 to 24 hrs) in rat at 30 mg/kg, po administered for 14 days; type: ADME, organism-based; conditions: in vivo, 336 h, time 14 day; summary of the method: as §1
# [13] = Unbound brain concentration in CD-1 mouse at 3.2 mg/kg, sc measured after 2 hrs by LC-MS/MS analysis; type: ADME, organism-based; conditions: in vivo
# [14] = Toxicity in dog assessed as emesis at 5 mg/kg, po using spray-dried dispersion formulation; type: organism-based, Canis lupus familiaris; conditions: in vivo; summary of the method: as §2
# [15] = Unbound plasma concentration in amphetamine-induced C57BL/6J mouse model of hyperlocomotion at 3.2 mg/kg, sc measured after 1 hr; type: ADME, organism-based; conditions: in vivo
# Summary of the method: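 Satellite PK animals from the mouse aLMA study, N=2/dose. Dosed subcutaneously with a solution in 5/15/80 DMSO/Solutol/water. Plasma and brain were sampled at T = 1 h.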
# [16] = target: Muscarinic acetylcholine receptor M3 (Homo sapiens, UniProt P20309); assay: Agonist activity at human recombinant muscarinic M3 receptor stably expressed in CHO cells assessed as increase in intracellular calcium level up to 10 uM incubated for 10 mins by Fluo-8AM dye based FLIPR TETRA method; type: cell-based
# Chain of Muscarinic acetylcholine receptor M3 (P20309 whole entry): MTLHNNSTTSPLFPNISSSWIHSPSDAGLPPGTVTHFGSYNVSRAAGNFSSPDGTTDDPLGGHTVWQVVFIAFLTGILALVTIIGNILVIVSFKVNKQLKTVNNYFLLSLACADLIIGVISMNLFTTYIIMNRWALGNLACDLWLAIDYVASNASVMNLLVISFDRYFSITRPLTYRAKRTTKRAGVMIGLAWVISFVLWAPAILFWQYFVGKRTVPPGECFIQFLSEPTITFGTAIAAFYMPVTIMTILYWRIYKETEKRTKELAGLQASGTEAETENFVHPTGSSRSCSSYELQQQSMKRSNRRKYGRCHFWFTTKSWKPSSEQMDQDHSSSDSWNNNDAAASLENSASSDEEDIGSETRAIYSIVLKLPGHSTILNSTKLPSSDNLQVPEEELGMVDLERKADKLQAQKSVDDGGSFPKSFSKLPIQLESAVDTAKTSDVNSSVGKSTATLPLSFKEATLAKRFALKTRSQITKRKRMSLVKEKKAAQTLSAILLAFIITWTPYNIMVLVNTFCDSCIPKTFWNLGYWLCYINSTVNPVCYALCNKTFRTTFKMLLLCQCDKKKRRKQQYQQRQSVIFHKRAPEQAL
# Rattus norvegicus = assay: Reversal of amphetamine-induced prepulse inhibition in Sprague-Dawley rat at 1 mg/kg, sc administered 30 min before testing followed by administration of amphetamine 15 mins prior to testing; type: functional, organism-based
# Summary of the method: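 In rats with amphetamine-disrupted prepulse inhibition, the compound was dosed sc as a suspension in 0.5% methylcellulose in water. Startle reflex and PPI alone were also assessed, and the analysis used the collapsed data set. Plasma and brain levels were taken from randomly chosen animals (N=2/dose) at the end of the study (1.67 h).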
# [17] = fCmax in dog at 45 mg/kg, po using spray-dried dispersion formulation; type: ADME, organism-based, Canis lupus familiaris; conditions: in vivo
# [18] = Unbound brain concentration in scopolamine-induced Wistar rat model at 0.32 mg/kg, po measured after 1 hr; type: ADME, organism-based; conditions: in vivo
# [19] = In vivo positive allosteric modulation of muscarinic M1 receptor in CD1 mouse assessed as increase in ACh-induced IP-1 levels in […] tissue at 10 mg/kg, sc measured after 2 hrs by HTRF assay relative to baseline; type: functional
# Summary of the method: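 Given sc as a solution in 5/15/80 DMSO/Solutol/water. Striatal IP1 was read 2 h after dosing and expressed as fold increase over baseline. Compound levels were measured in striatal tissue at 2 h (N=5/dose). Each animal's fold increase was plotted against its unbound brain concentration.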
# [20] = Toxicity in dog assessed as induction of soft stool at 45 mg/kg, po using spray-dried dispersion formulation measured after 45 mins; type: organism-based, Canis lupus familiaris; conditions: in vivo, 0.75 h
# [21] = fAUC (0 to 24 hrs) in dog at 5 mg/kg, po using spray-dried dispersion formulation; type: ADME, organism-based, Canis lupus familiaris; conditions: in vivo
# [22] = Unbound brain concentration in scopolamine-induced Wistar rat model at 0.1 mg/kg, po measured after 1 hr; type: ADME, organism-based; conditions: in vivo
# Mus musculus = assay: In vivo positive allosteric modulation of muscarinic M1 receptor in CD-1 mouse assessed as increase in ACh-induced IP-1 levels in […] tissue administered subcutaneously measured after 2 hrs by HTRF assay; type: functional, organism-based
# Summary of the method: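 Mice were dosed subcutaneously with a solution in 5/15/80 DMSO/Solutol/water across a 0.1–10 mg/kg dose series. IP1 accumulation in striatum was measured over a 2 h treatment and expressed as fold increase over baseline for each animal. Compound levels were measured in striatal tissue at 2 h (N=5/dose), and unbound brain concentration was derived from these.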
# [23] = Toxicity in dog assessed as emesis at 3 mg/kg, po using spray-dried dispersion formulation; type: organism-based, Canis lupus familiaris; conditions: in vivo; summary of the method: as §2
# MDR1 (P-gp) = assay: Efflux ratio of permeability across basolateral to apical side over apical to basolateral side in dog MDCK-MDR1 cells; type: ADME, cell-based, Canis lupus familiaris
# [24] = Toxicity in dog assessed as induction of loose stool at 3 mg/kg, po using spray-dried dispersion formulation; type: organism-based, Canis lupus familiaris; conditions: in vivo
smiles,measurement,setting,value
Cc1cnc(C(=O)N[C@H]2CCOC[C@@H]2O)cc1Cc1ccc(-c2cscn2)cc1,fAUC,[1],5.739 µM·h
same,fold change (FC),[2],339
same,Activity,[3],Toxic
same,Activity,[4],Toxic
same,Papp,[5],22 ×10⁻⁶ cm/s
same,logD,[6],2.2
same,CLint scaled,[7],< 8 mL/min/kg
same,Ratio AUC,[8],0.41
same,IC50,[9],3.09 µM
same,Activity,[10],Toxic
same,fCmax,[11],41 nM
same,fAUC,[12],13.211 µM·h
same,Drug uptake(free),[13],52.8 nM
same,Activity,[14],Toxic
same,Cp(f),[15],255 nM
same,Activity,[16],Not Active
same,Activity,Rattus norvegicus,Active
same,fCmax,[17],952 nM
same,Drug uptake(free),[18],1.3 nM
same,fold change (FC),[19],42
same,Activity,[20],Toxic
same,fAUC,[21],5.861 µM·h
same,Drug uptake(free),[22],0.31 nM
same,Activity,Mus musculus,Dose-dependent effect
same,Activity,[23],Toxic
same,efflux ratio,MDR1 (P-gp),1.3
same,Activity,[24],Toxic
